Test results taken from ChEMBL document CHEMBL4052679, “Design, synthesis and biological evaluation of novel indolin-2-ones as potent anticancer compounds” (Bioorg Med Chem Lett, 2017).
pIC50: −log10 of the molar value. Calls of active or inactive are those of the source. No cut-off for these calls is given here.

Columns and labels:
[1] = test system: HCT-116; assay: Growth inhibition of human HCT116 cells at 10 uM incubated for 3 days by MTT assay
[2] = test system: HepG2; assay: Growth inhibition of human HepG2 cells at 10 uM incubated for 3 days by MTT assay
[3] = test system: NCI-H1650; assay: Growth inhibition of human NCI-H1650 cells at 10 uM incubated for 3 days by MTT assay
[4] = target: CDK9/cyclin T1 (Homo sapiens) (UniProt O60563+P50750); assay: Inhibition of CDK9/Cyclin T1 (unknown origin) at 10 uM; assay type: protein-complex assay
[5] = target: Cyclin-dependent kinase 2/cyclin E1 (Homo sapiens) (UniProt P24864+P24941); assay: Inhibition of CDK2/Cyclin E1 (unknown origin) at 10 uM; assay type: protein-complex assay
[6] = test system: BGC-823; assay: Growth inhibition of human BGC823 cells at 10 uM incubated for 3 days by MTT assay
[7] = test system: A2780; assay: Growth inhibition of human A2780 cells at 10 uM incubated for 3 days by MTT assay
[8] = test system: A2780; assay: Growth inhibition of human A2780 cells incubated for 3 days by MTT assay; conditions: A2780, 72 h
[9] = test system: BGC-823; assay: Growth inhibition of human BGC823 cells incubated for 3 days by MTT assay; conditions: BGC-823, 72 h
[10] = test system: HepG2; assay: Growth inhibition of human HepG2 cells incubated for 3 days by MTT assay; conditions: HepG2, 72 h
[11] = test system: HCT-116; assay: Growth inhibition of human HCT116 cells incubated for 3 days by MTT assay; conditions: HCT-116, 72 h
[12] = test system: NCI-H1650; assay: Growth inhibition of human NCI-H1650 cells incubated for 3 days by MTT assay; conditions: NCI-H1650, 72 h
[13] = test system: MDA-MB-231; assay: Induction of cell cycle arrest in human MDA-MB-231 cells assessed as increase in accumulation at subG1 phase at 5 times IC50 incubated for 24 hrs by propidium iodide staining based flow cytometry; assay type: functional
Method in brief: (§1)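 MDA-MB-231 cells exposed 24 h. Combretastatin A-4 at 200 nM served as reference for G2/M arrest. Cells were then fixed, stained with propidium iodide, and phase distribution was read on a flow cytometer.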

[14] = Growth inhibition of human KBVIN cells incubated for 3 days by SRB assay; assay type: functional, cell-based; conditions: 72 h
[15] = test system: MDA-MB-231; assay: Growth inhibition of human MDA-MB-231 cells incubated for 3 days by SRB assay; assay type: functional, cell-based; conditions: MDA-MB-231, 72 h
[16] = test system: A549; assay: Growth inhibition of human A549 cells incubated for 3 days by SRB assay; assay type: functional, cell-based; conditions: A549, 72 h
[17] = test system: MCF7; assay: Growth inhibition of human MCF7 cells incubated for 3 days by SRB assay; assay type: functional, cell-based; conditions: MCF7, 72 h
[18] = test system: KB; assay: Growth inhibition of human KB cells incubated for 3 days by SRB assay; assay type: functional, cell-based; conditions: 72 h
[19] = test system: MDA-MB-231; assay: Induction of cell cycle arrest in human MDA-MB-231 cells assessed as increase in accumulation at G2/M phase at 5 times IC50 incubated for 24 hrs by propidium iodide staining based flow cytometry; assay type: functional
Method in brief: as §1

[20] = species: Homo sapiens; assay: Induction of microtubule destabilization in human MDA-MB-231 cells at 5 times IC50 incubated for 24 hrs by fluorescent microscopy; assay type: cell-based
Method in brief: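 MDA-MB-231 cells treated 24 h alongside a DMSO control. Cells were fixed and immunostained for α-tubulin and phosphorylated histone H3, with DAPI for DNA. The microtubule network was judged in interphase cells (phospho-H3-negative) by confocal fluorescence microscopy with ×63 or ×40 objectives.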

| inhibition [4] | inhibition [5] | pIC50 [8] | pIC50 [9] | pIC50 [10] | pIC50 [11] | pIC50 [12] | pIC50 [15] | pIC50 [16] | pIC50 [17] | pIC50 [18] | Compound | growth inhibition (GI) [1] | growth inhibition (GI) [2] | growth inhibition (GI) [3] | growth inhibition (GI) [6] | growth inhibition (GI) [7] | Activity [13] | pIC50 [14] | Activity [19] | Activity [20] |
| --- | --- | --- | --- | --- | --- | --- | --- | --- | --- | --- | --- | --- | --- | --- | --- | --- | --- | --- | --- | --- |
| inactive | inactive |  |  |  |  |  |  |  |  |  | O=C1Nc2ccc(F)cc2/C1=C\C(=O)c1cnccn1 | inactive | inactive | inactive | inactive | inactive |  |  |  |  |
| inactive | inactive | 5.80 | 5.21 | 5.46 | 5.97 | 5.46 |  |  |  |  | O=C1Nc2ccc(F)cc2/C1=C\C(=O)c1ccc(O)cc1F |  |  |  |  |  |  |  |  |  |
| inactive | inactive |  |  |  |  |  |  |  |  |  | O=C1Nc2ccc(F)cc2/C1=C\C(=O)c1cc(Cl)sc1Cl | inactive | inactive | inactive | inactive | inactive |  |  |  |  |
| inactive | inactive | 5.63 | 5.10 | 5.51 | 5.85 | 5.56 |  |  |  |  | O=C1Nc2ccc(F)cc2/C1=C\C(=O)c1cnc2ccc(Cl)nn12 |  |  |  |  |  |  |  |  |  |
| inactive | inactive | 5.95 | 5.39 | 5.64 | 6.12 | 5.91 | 5.27 | < 5.00 | < 5.00 | < 5.00 | O=C1Nc2ccc(F)cc2/C1=C\C(=O)c1ccc2c(c1)OCO2 |  |  |  |  |  |  | < 5.00 | Active | Active |
| inactive | inactive | 5.67 | 5.58 | 5.51 | 5.61 | 5.45 |  |  |  |  | O=C1Nc2ccc(F)cc2/C1=C\C(=O)c1sccc1Cl |  |  |  |  |  |  |  |  |  |
| inactive | inactive |  |  |  |  |  |  |  |  |  | O=C1Nc2ccc(F)cc2/C1=C\C(=O)c1ccco1 | inactive | inactive | inactive | inactive | inactive |  |  |  |  |
| inactive | inactive |  |  |  |  |  |  |  |  |  | O=C1Nc2ccc(F)cc2/C1=C\C(=O)c1ccccc1O | inactive | inactive | inactive | inactive | inactive |  |  |  |  |

The next lines start with the molecule.

| Compound | inhibition [4] | inhibition [5] | pIC50 [8] | pIC50 [9] | pIC50 [10] | pIC50 [11] | pIC50 [12] | pIC50 [15] | pIC50 [16] | pIC50 [17] | pIC50 [18] | growth inhibition (GI) [1] | growth inhibition (GI) [2] | growth inhibition (GI) [3] | growth inhibition (GI) [6] | growth inhibition (GI) [7] | Activity [13] | pIC50 [14] | Activity [19] | Activity [20] |
| --- | --- | --- | --- | --- | --- | --- | --- | --- | --- | --- | --- | --- | --- | --- | --- | --- | --- | --- | --- | --- |
| O=C1Nc2ccc(F)cc2/C1=C\C(=O)c1ccc(-n2ccnc2)cc1 | inactive | inactive |  |  |  |  |  |  |  |  |  | inactive | inactive | inactive | inactive | inactive |  |  |  |  |
| O=C1Nc2ccc([N+](=O)[O-])cc2/C1=C\C(=O)c1ccc(C2CCCCC2)cc1 | inactive | inactive | 5.68 | 5.23 | 5.40 | 5.63 | 5.41 |  |  |  |  |  |  |  |  |  |  |  |  |  |
| CN1CCN(c2cccc(N/C=C3\C(=O)Nc4ccc(NC(=O)c5c(Cl)cccc5Cl)cc43)c2)CC1 | inactive | inactive | 5.67 | 5.65 | 5.63 | 5.64 | 5.66 |  |  |  |  |  |  |  |  |  |  |  |  |  |
| CN1CCN(c2cccc(N/C=C3\C(=O)Nc4ccc(NC(=O)c5c(F)cccc5F)cc43)c2)CC1 | inactive | inactive | 5.69 | 5.57 | 5.52 | 5.67 | 5.79 | 5.35 | 5.32 | 5.35 | 5.36 |  |  |  |  |  | Active | 5.10 |  |  |
| O=C1Nc2ccccc2/C1=C\C(=O)c1c[nH]c2ccccc12 | inactive | inactive | 5.68 | 5.03 | 5.68 | 6.07 | 5.90 |  |  |  |  |  |  |  |  |  |  |  |  |  |
| CN1CCN(c2cccc(N/C=C3\C(=O)Nc4ccc(NC(=O)c5cccc(F)c5)cc43)c2)CC1 | inactive | inactive | 5.54 | 5.07 | 5.17 | 5.56 | 5.37 |  |  |  |  |  |  |  |  |  |  |  |  |  |
| O=C1Nc2ccc(F)cc2/C1=C\C(=O)c1ccc(C2CCCCC2)cc1 | inactive | inactive | 5.64 | 5.35 | 5.55 | 5.60 | 5.56 |  |  |  |  |  |  |  |  |  |  |  |  |  |
| CN1CCC(C(=O)Nc2ccc3c(c2)/C(=C/Nc2cccc(N4CCN(C)CC4)c2)C(=O)N3)CC1 | inactive | inactive |  |  |  | 5.33 |  |  |  |  |  |  | inactive | inactive | inactive | inactive |  |  |  |  |
| O=C1Nc2ccc(F)cc2/C1=C\C(=O)c1c[nH]c2ccccc12 | inactive | inactive | 5.61 | 5.05 | 5.73 | 5.52 | 5.18 |  |  |  |  |  |  |  |  |  |  |  |  |  |
| CC(=O)O[C@H]1C(=O)[C@@]2(C)[C@H]([C@H](OC(=O)c3ccccc3)[C@]3(O)C[C@H](OC(=O)[C@H](O)[C@@H](NC(=O)c4ccccc4)c4ccccc4)C(C)=C1C3(C)C)[C@]1(OC(C)=O)CO[C@@H]1C[C@@H]2O [PACLITAXEL] |  |  | 7.52 | 9.00 | 7.70 | 7.52 | 7.15 |  |  |  |  |  |  |  |  |  |  |  |  |  |
| O=C1Nc2ccc(F)cc2/C1=C\C(=O)c1ccc[nH]1 | inactive | inactive | 5.66 | 5.19 | 5.51 | 5.86 | 5.55 |  |  |  |  |  |  |  |  |  |  |  |  |  |
| COc1ccc(C(=O)Nc2ccc3c(c2)/C(=C/Nc2cccc(N4CCN(C)CC4)c2)C(=O)N3)cc1 | inactive | inactive | 5.69 | 5.50 | 5.75 | 5.70 | 5.73 |  |  |  |  |  |  |  |  |  |  |  |  |  |
| O=C1Nc2ccc(F)cc2/C1=C\C(=O)c1nccs1 | inactive | inactive |  |  |  |  |  |  |  |  |  | inactive | inactive | inactive | inactive | inactive |  |  |  |  |
| CC(C)CC(=O)Nc1ccc2c(c1)/C(=C/Nc1cccc(N3CCN(C)CC3)c1)C(=O)N2 | inactive | inactive | 5.47 | 5.22 | 5.29 | 5.03 | 5.23 |  |  |  |  |  |  |  |  |  |  |  |  |  |
| CN1CCN(c2cccc(N/C=C3\C(=O)Nc4ccc(NC(=O)c5ccc[nH]5)cc43)c2)CC1 | inactive | inactive | 5.35 |  | 5.27 |  | 5.12 |  |  |  |  | inactive |  |  | inactive |  |  |  |  |  |
| O=C1Nc2ccc(F)cc2/C1=C\C(=O)c1cccs1 | inactive | inactive | 5.56 | 5.11 | 5.06 | 5.74 | 5.49 |  |  |  |  |  |  |  |  |  |  |  |  |  |
| O=C1Nc2ccccc2/C1=C1/Nc2ccccc2/C1=N\O |  |  |  |  |  |  |  | 5.12 | 5.24 | 5.17 | 5.27 | inactive | inactive | inactive | inactive | inactive |  | 5.29 | Active | inactive |
